Results: ChEMBL document CHEMBL1955718, “Discovery of new orally effective analgesic and anti-inflammatory hybrid furoxanyl N-acylhydrazone derivatives” (Bioorg Med Chem, 2012)

Tests used:
[1] = Induction of NO release in 0.1 M Tris-HCl and 0.1 mM DTPA at pH 7.4 measured for 20 mins in presence of cysteine; type: physicochemical; settings: buffer, pH 7.4, 20 min
Procedure, shortened: (§1)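 Electrochemical NO detection with an ISO-NOP sensor. Compounds in DMSO added to 0.1 M Tris-HCl, 0.1 mM DTPA at pH 7.4 or 8.3. Cysteine (300 or 100 µM) added and NO recorded for 20 min at 25 or 37 °C; compound:Cys ratio 1:1 at 25 °C, with 3:1 and 37 °C runs also made.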

[2] = Induction of NO release in 0.1 M Tris-HCl and 0.1 mM DTPA at pH 8.3 measured for 20 mins in presence of cysteine; type: physicochemical; settings: buffer, pH 8.3, 20 min; procedure, shortened: as §1
[3] = system: HT-29; assay: Pro-inflammatory activity in NFkappaB-GFP transfected human HT-29 cells at 25 to 400 uM after 24 hrs by propidium iodide staining-based flow cytometric analysis; type: ADME, cell-based; settings: ht-29, 24 h
Procedure, shortened: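 Reporter HT-29-NF-κB-hrGFP cells given compound alone, without TNF-α, for 18–24 h at 37 °C after the same 2 h pre-incubation. GFP-positive live (propidium iodide-excluding) cells counted by flow cytometry; IL-8 in supernatant measured by bead-based flow cytometry.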

[4] = Cytotoxicity against mouse […] cells after 48 hrs by MTT assay; type: cell-based
Procedure, shortened: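 J774 macrophages in DMEM (4 mM L-glutamine, 10% heat-inactivated FBS) were seeded at 1 × 10^5 cells/well and grown for 48 h at 37 °C, 5% CO2. They were then exposed to compounds at 25–400 µM for 48 h. MTT (0.1 mg/mL final) was added for 3 h, formazan was dissolved in DMSO/glycine buffer pH 10.5, and absorbance was read at 560 nm to give an IC50.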

[5] = system: HT-29; assay: Inhibition of TNFalpha-induced NF-kappaB activation expressed in human HT-29 cells coexpressing hrGFP at 100 uM after 24 hrs by propidium iodide staining-based flow cytometric analysis relative to control; type: cell-based
Procedure, shortened: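 HT-29 cells stably expressing NF-κB-driven hrGFP given compound (DMSO <0.5%) for 2 h at the maximum non-cytotoxic concentration, then TNF-α at 3 ng/mL final for 18–24 h. Cells trypsinised and stained with propidium iodide; 5000 events gated on FSC/SSC. The %GFP-positive among PI-excluding live cells is normalised to TNF-α/DMSO control, ± SD.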

[6] = system: Glycine max; assay: Inhibition of soybean lipoxygenase using arachidonic acid as substrate at 50 uM
Procedure, shortened: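 Soybean 15-lipoxygenase kit assay, arachidonic acid substrate, H2O2 as lipoxygenating agent in 0.1 M Tris-HCl pH 7.4. Single-point screen at 50 µM. IC50 found by varying concentration over 10–100 µM. Quercetin at 4 µM as positive control; duplicate means; Student t-test.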

[7] = target: T1, Prostaglandin G/H synthase 1 (Ovis aries) (UniProt P05979); assay: Inhibition of ovine COX-1 at 10 uM
T1 sequence (whole entry): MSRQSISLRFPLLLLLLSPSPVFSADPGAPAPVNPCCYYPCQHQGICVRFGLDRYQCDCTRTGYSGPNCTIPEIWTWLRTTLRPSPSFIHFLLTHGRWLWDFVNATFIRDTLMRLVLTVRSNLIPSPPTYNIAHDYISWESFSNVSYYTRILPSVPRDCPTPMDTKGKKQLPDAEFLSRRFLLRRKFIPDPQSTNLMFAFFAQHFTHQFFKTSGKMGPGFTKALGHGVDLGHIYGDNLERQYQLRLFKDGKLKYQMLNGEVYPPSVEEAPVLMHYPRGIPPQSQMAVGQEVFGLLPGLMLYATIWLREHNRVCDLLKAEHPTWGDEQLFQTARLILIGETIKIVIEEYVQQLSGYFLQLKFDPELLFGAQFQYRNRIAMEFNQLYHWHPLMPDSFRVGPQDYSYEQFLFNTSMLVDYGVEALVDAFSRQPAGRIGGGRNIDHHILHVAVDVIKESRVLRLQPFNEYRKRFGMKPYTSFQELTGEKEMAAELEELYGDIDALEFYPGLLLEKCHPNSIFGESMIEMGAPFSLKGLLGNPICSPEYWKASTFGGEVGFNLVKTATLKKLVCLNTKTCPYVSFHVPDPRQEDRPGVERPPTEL
Procedure, shortened: (§2)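 Isolated ovine COX-1 and human recombinant COX-2 tested by ELISA-based inhibitor screening kit with compound at 10 and 50 µM. Positive control indomethacin at 0.1 µM (COX-1) or 6 µM (COX-2). Mean of duplicates; Student t-test.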

[8] = system: Rattus norvegicus; assay: Antiinflammatory activity in albino rat assessed as inhibition of carrageenan-induced paw edema at 100 umol/kg, po administered 1 hr before carrageenan challenge measured after 3 hrs by plethysmometric analysis relative to control; type: functional
Procedure, shortened: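 Albino rats of both sexes (150–200 g) were dosed orally as a suspension in 1% Tween 80 in saline, with vehicle controls. After 1 h, 0.1 mL 1% carrageenan or saline was injected subplantar. Paw volume was read by glass plethysmometer at 3 h. Edema = carrageenan-paw minus saline-paw volume; % inhibition vs vehicle; Student t-test.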

[9] = target: T1, Prostaglandin G/H synthase 1 (Ovis aries); assay: Inhibition of ovine COX-1 at 50 uM; procedure, shortened: as §2
[10] = target: T2, Prostaglandin G/H synthase 2 (Homo sapiens) (UniProt P35354); assay: Inhibition of human recombinant COX-2 at 50 uM; procedure, shortened: as §2
T2 sequence (whole entry): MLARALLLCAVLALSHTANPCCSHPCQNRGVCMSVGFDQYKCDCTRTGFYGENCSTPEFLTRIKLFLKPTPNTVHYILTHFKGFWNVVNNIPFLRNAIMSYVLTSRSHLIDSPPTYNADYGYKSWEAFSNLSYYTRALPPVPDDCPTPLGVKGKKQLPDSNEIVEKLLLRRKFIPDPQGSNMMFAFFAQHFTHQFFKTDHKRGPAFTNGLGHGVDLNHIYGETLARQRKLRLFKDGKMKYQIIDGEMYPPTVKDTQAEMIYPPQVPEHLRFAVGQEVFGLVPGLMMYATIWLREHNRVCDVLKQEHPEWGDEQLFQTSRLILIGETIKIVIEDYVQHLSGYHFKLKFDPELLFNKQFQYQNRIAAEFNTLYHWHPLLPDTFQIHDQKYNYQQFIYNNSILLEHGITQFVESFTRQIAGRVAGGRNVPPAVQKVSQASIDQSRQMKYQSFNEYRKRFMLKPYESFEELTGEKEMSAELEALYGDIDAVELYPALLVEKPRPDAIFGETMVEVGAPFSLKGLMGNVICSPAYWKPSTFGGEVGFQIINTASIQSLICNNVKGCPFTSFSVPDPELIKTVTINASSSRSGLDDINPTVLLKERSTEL

[11] = target: T2, Prostaglandin G/H synthase 2 (Homo sapiens); assay: Inhibition of human recombinant COX-2 at 10 uM; procedure, shortened: as §2
[12] = Cytotoxicity against human HT-29 cells expressing NF-kappaB-hrGFP assessed as highest non-cytotoxic dose for 100% cell survival after 24 hrs by MTT assay; type: cell-based; settings: read-out: Activity
Procedure, shortened: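 HT-29 cells stably carrying pNF-κB-hrGFP, seeded at 0.5 × 10^6/mL in DMEM with 10% FBS, grown 24 h at 37 °C, 5% CO2. Compounds added in DMSO (<0.5% v/v final) at 12.5–400 µM for 24 h. Viability by MTT reduction (2 h), formazan dissolved in DMSO/glycine buffer, read at 560 nm.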

Compound | Activity [1] | Activity [2] | Activity [3] | IC50 [4] | NF-kappaB activity (% of TNF-alpha control) [5] | inhibition [6] | inhibition [7] | inhibition in vivo at 100 µmol/kg [8] | inhibition [9] | inhibition [10] | inhibition [11] | MNTC at 24 h [12]
O=C(N/N=C/c1c(-c2ccccc2)no[n+]1[O-])c1ccc2c(c1)OCO2 | 0 nM/min | 0.39 nM/min | Non-toxic | 191 µM | 12% | 0% | 27% | 0% | 28.5% | 11.9% | 13.1% | 100 µM
Cc1c(C(=O)N/N=C/c2ccc(N(C)C)cc2)no[n+]1[O-] |  |  | Non-toxic | 129 µM | 150% | 0% | 22.5% | 19% | 25.3% | 22% | 17.8% | 100 µM
Cc1[nH]cnc1C(=O)N/N=C/c1ccc2no[n+]([O-])c2c1 | 0 nM/min | 0 nM/min | Non-toxic | 38 µM |  | 0% | 25.9% | 31% | 22.3% | 6.4% | 19.6% | 50 µM
